Active and inactive are the calls of the source. The rule behind the calls is not given here.
Experiments:
BE(2)-C [1] = test: Cytotoxicity against human BE2C cells assessed as reduction in cell viability incubated for 48 hrs by MTS assay; format: functional, cell-based; settings: dose 0.1-10 µM, DDE = dose-dependent effect
In short: (§1)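 Neuroblastoma lines seeded 5,000 cells/well, attached overnight, treated 48 h in complete medium (DMSO ≤0.2%); MTS reagent 1:10 in fresh RPMI 2–4 h, absorbance 490 nm.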

Kelly = test: Cytotoxicity against human Kelly cells assessed as reduction in cell viability incubated for 48 hrs by MTS assay; format: functional, cell-based; settings: dose 0.1-10 µM, DDE = dose-dependent effect; in short: as §1
SH-SY5Y [2] = test: Cytotoxicity against human SH-SY5Y cells assessed as reduction in cell viability incubated for 48 hrs by MTS assay; format: functional, cell-based; settings: dose 0.1-10 µM, DDE = dose-dependent effect; in short: as §1
[3] = Downregulation of VDR expression in human BE2C cells at 1 uM incubated for 24 hrs by western blot analysis relative to control; format: functional, BE(2)-C
In short: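 BE(2)-C neuroblastoma cells were treated for 24 h and immunoblotted for VDR, with β-actin or α-tubulin as loading control. Band intensities are reported as normalized densitometry.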

[4] = target: T1, Vitamin D3 receptor (Homo sapiens) (UniProt P11473); test: Antagonist activity at VDR in human BE2C cells assessed as reduction in MYCN expression at 1 uM incubated for 24 hrs by western blot analysis relative to control; format: cell-based; settings: filed as antagonist
T1 sequence (whole entry): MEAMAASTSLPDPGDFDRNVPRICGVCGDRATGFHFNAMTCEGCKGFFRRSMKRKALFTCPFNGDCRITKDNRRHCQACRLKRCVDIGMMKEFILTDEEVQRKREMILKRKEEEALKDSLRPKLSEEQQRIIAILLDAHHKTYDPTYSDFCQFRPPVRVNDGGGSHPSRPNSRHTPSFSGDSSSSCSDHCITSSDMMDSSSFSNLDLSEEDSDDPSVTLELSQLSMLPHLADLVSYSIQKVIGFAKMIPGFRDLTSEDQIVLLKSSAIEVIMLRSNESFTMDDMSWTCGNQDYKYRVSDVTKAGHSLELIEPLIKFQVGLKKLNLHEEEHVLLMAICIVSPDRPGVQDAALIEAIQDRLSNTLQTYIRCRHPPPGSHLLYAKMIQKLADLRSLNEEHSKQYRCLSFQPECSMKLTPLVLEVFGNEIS
In short: (§2)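 BE(2)-C cells given 1 μM for 24 h; immunoblot with β-actin or α-tubulin loading control; normalized densitometry.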

[5] = target: T1, Vitamin D3 receptor (Homo sapiens); test: Antagonist activity at VDR in human BE2C cells assessed as reduction in cyclin-D expression at 1 uM incubated for 24 hrs by western blot analysis relative to control; format: cell-based; settings: filed as antagonist; in short: as §2
SH-SY5Y [6] = test: Anti-tumor activity against human SH-SY5Y cells xenografted in NSG mouse assessed as reduction in tumor volume at 10 mg/kg, ip measured for 5 to 10 days; format: functional, organism-based; settings: time 5-10 day
In short: (§3)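 NSG mice, 6–8 weeks, injected subcutaneously in right flank with ES2 (250,000) or SH-SY5Y/BE(2)C (1 million) cells in cold matrigel/serum-free RPMI 1:1. Once palpable, 10 mg/kg IP M–F vs vehicle; volume (length × width2)[…]; BE(2)C and ES2 monitored alternate days; endpoint 2000 mm3; % change in volume, t-test.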

BE(2)-C [7] = test: Anti-tumor activity against human BE2C cells xenografted in NSG mouse assessed as reduction in tumor volume at 10 mg/kg, ip measured for 5 to 8 days; format: functional, organism-based; settings: time 5-8 day; in short: as §3
Tumor cell line [8] = test: Cytotoxicity against tumor cells in TH-MYCN +/+ transgenic neuroblastoma 129x1/SvJ.Tg (TH-MYCN)41Waw/Nci mouse model assessed as reduction in cell viability at 0.1 to 10 uM measured after 3 days by MTS assay; format: functional, cell-based; settings: dose 0.1-10 µM, time 3.0 day
In short: (§4)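 Tumor cells mechanically dissociated from tumors of three homozygous TH-MYCN mice, grown as spheres in RPMI1640 with 20% FBS, 2-mercaptoethanol, pyruvate and NEAA; treated 3 days; viability by MTS; spheres imaged by light microscopy.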

Tumor cell line [9] = test: Cytotoxicity against tumor cells in TH-MYCN +/+ transgenic neuroblastoma 129x1/SvJ.Tg (TH-MYCN)41Waw/Nci mouse model assessed as reduction in viability of tumor spheres measured after 3 days by light microscopy; format: functional, cell-based; settings: dose 1-4 µM, time 3.0 day, DDE = dose-dependent effect; in short: as §4
Mus musculus [10] = test: Anti-tumor activity against TH-MYCN +/+ transgenic neuroblastoma 129x1/SvJ.Tg (TH-MYCN)41Waw/Nci mouse model assessed as reduction in tumor growth at 10 mg/kg, ip measured upto 7 days by ultrasound imaging analysis; format: functional, organism-based; settings: time <= 7.0 day
In short: (§5)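 Homozygous TH-MYCN+/+ mice (129×1/SvJ background, genotyped) with spontaneous neuroblastoma dosed IP, vehicle n = 7, 10 mg/kg n = 8, six treatments; a 100 mg/kg group got three. Tumor burden by abdominal ultrasound under 1–3% isoflurane; tumors excised and weighed at end; groups compared by t-test.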

Mus musculus [11] = test: Anti-tumor activity against tumor cells in TH-MYCN +/+ neuroblastoma 129x1/SvJ.Tg (TH-MYCN)41Waw/Nci mouse model assessed as reduction in tumor volume administered intraperitoneally measured on day 7 by ultrasound imaging analysis; format: functional, organism-based; settings: route ip, time 7.0 day, DDE = dose-dependent effect; in short: as §5
Mus musculus [12] = test: Anti-tumor activity against tumor cells in TH-MYCN +/+ neuroblastoma 129x1/SvJ.Tg (TH-MYCN)41Waw/Nci mouse model assessed as reduction in tumor weight at 10 mg/kg, ip measured on day 7 by ultrasound imaging analysis; format: functional, organism-based; settings: time 7.0 day; in short: as §5
[13] = Toxicity in TH-MYCN +/+ transgenic neuroblastoma 129x1/SvJ.Tg (TH-MYCN)41Waw/Nci mouse model assessed as effect on CD45+ cells population at 10 mg/kg, ip qd by flow cytometry; format: organism-based; settings: in vivo
In short: (§6)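 Immune cells isolated from TH-MYCN tumor-bearing mice treated with vehicle or compound; CD45+, CD4+, CD8+, macrophage, patrolling monocyte/DC and CD11b+ populations quantified by flow cytometry with characterized markers.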

[14] = Toxicity in TH-MYCN +/+ transgenic neuroblastoma 129x1/SvJ.Tg (TH-MYCN)41Waw/Nci mouse model assessed as effect on CD4+ cells population at 10 mg/kg, ip qd by flow cytometry; format: organism-based; settings: in vivo; in short: as §6
[15] = Toxicity in TH-MYCN +/+ transgenic neuroblastoma 129x1/SvJ.Tg (TH-MYCN)41Waw/Nci mouse model assessed as effect on CD8+ cells population at 10 mg/kg, ip qd by flow cytometry; format: organism-based; settings: in vivo; in short: as §6
[16] = Toxicity in TH-MYCN +/+ transgenic neuroblastoma 129x1/SvJ.Tg (TH-MYCN)41Waw/Nci mouse model assessed as effect on macrophage population at 10 mg/kg, ip qd by flow cytometry; format: organism-based; settings: in vivo; in short: as §6
[17] = Toxicity in TH-MYCN +/+ transgenic neuroblastoma 129x1/SvJ.Tg (TH-MYCN)41Waw/Nci mouse model assessed as effect on patrolling monocytes/DC+ cells population at 10 mg/kg, ip qd by flow cytometry; format: organism-based; settings: in vivo; in short: as §6
[18] = Toxicity in TH-MYCN +/+ transgenic neuroblastoma 129x1/SvJ.Tg (TH-MYCN)41Waw/Nci mouse model assessed as effect on CD11b+ cells population at 10 mg/kg, ip qd by flow cytometry; format: organism-based; settings: in vivo; in short: as §6
[19] = Anti-tumor activity against human SK-OV-3 cells xenografted in nude mouse assessed as animal survival at 10 mg/kg, ip measured upto 36 days; settings: SK-OV-3, 864 h
SK-OV-3 = test: Anti-tumor activity against human SK-OV-3 cells xenografted in nude mouse assessed as reduction in tumor growth at 10 mg/kg, ip measured for 1 to 39 days; settings: time 1-39 day

## CC(C)CCC[C@@H](C)[C@H]1CC[C@@H]2[C@]1(C)CCC1[C@]23C=C[C@]2(C[C@@H](OC(=O)CBr)CC[C@]12C)n1c(=O)n(C)c(=O)n13 (stereo partly specified)
BE(2)-C [1]
  Activity: Dde
Kelly
  Activity: Dde
SH-SY5Y [2]
  Activity: Dde
[3]
  fold change (FC): 0.83
[4]
  fold change (FC): 0.68
[5]
  fold change (FC): 0.8
SH-SY5Y [6]
  Activity: Active
BE(2)-C [7]
  Activity: Active
Tumor cell line [8]
  Activity: Active
Tumor cell line [9]
  Activity: Dde
Mus musculus [10]
  Activity: Active
Mus musculus [11]
  Activity: Dde
Mus musculus [12]
  Activity: Active
[13]
  Activity: Non-Toxic
[14]
  Activity: Non-Toxic
[15]
  Activity: Non-Toxic
[16]
  Activity: Non-Toxic
[17]
  Activity: Non-Toxic
[18]
  Activity: Non-Toxic
[19]
  survival at 10 mg/kg: 100%
SK-OV-3
  Activity: Active

Source: ChEMBL document CHEMBL5154854, “Identification of a Vitamin-D Receptor Antagonist, MeTC7, which Inhibits the Growth of Xenograft and Transgenic Tumors In Vivo” (J Med Chem, 2022)
